Test results as given in ChEMBL document CHEMBL1949521, “Discovery of CC-930, an orally active anti-fibrotic JNK inhibitor” (Bioorg Med Chem Lett, 2012).
In brackets after ≈: the same amount, converted by molar mass. One block for each molecule: values may come before it. Activity calls are given as the source filed them. The rule behind the calls is not given here.

Tests used:
[1] = target: Mitogen-activated protein kinase 8 (Homo sapiens, UniProt P45983); assay: Inhibition of hexa-His-tagged JNK1 expressed in baculoviral system using GST-tagged c-Jun as substrate preincubated for 15 mins prior ATP addition measured after 60 mins by scintillation counting
Chain of Mitogen-activated protein kinase 8 (P45983 whole entry): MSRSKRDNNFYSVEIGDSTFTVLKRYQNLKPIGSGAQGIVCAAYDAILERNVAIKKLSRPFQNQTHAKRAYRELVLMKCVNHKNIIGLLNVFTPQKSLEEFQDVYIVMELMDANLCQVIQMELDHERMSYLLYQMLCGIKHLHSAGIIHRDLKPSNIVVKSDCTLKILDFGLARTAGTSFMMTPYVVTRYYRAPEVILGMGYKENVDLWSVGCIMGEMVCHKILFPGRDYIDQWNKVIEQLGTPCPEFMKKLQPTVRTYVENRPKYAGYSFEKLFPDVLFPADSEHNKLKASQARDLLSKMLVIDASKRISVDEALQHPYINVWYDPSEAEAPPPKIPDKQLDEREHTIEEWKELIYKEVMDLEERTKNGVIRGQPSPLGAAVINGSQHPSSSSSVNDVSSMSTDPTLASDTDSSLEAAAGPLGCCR

[2] = target: c-Jun N-terminal kinase, JNK (Homo sapiens, UniProt P45983+P53779+P45984); assay: Inhibition of JNK-mediated GST tagged c-Jun phosphorylation in human Jurkat T cells compound treated for 30 mins prior anisomycin stimulation measured after 40 mins by fluorescence spectrophotometry; type: cell-based
[3] = target: Mitogen-activated protein kinase 14 (Homo sapiens, UniProt Q16539); assay: Inhibition of p38alpha using myelin basic protein as substrate preincubated for 15 mins prior ATP addition measured after 60 mins by scintillation counting
Chain of Mitogen-activated protein kinase 14 (Q16539 whole entry): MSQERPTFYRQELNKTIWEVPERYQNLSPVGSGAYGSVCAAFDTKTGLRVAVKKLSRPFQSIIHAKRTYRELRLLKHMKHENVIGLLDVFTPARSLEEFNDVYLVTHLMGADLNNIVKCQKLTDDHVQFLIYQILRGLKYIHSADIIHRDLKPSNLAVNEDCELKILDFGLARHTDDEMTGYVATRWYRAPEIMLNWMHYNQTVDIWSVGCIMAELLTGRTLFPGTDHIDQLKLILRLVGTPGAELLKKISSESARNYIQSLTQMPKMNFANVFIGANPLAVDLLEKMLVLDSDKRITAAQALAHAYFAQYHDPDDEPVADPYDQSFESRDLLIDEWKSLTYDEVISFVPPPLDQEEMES

[4] = AUC in rat at 10 mg/kg, po; type: ADME, organism-based; set-up: dose 10 mg/kg, route oral; settings: plasma
Summary of the method: (§1)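 Oral dose of 10 mg/kg given as a suspension in aqueous 0.5% CMC/0.25% Tween 80. Plasma AUC, Cmax and Tmax were taken from the oral arm. Bioavailability was derived against the intravenous arm in the same species.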

[5] = Oral bioavailability in rat; type: ADME, organism-based; settings: in vivo
[6] = Clearance in rat at 2 mg/kg, iv; type: ADME, organism-based; set-up: dose 2 mg/kg, route intravenous; settings: in vivo
Summary of the method: (§2)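 Rats dosed intravenously at 2 mg/kg in a solution of 5% DMA and 30% PEG 400.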

[7] = AUC in po dosed rat; type: ADME, organism-based; settings: plasma
[8] = test system: Rattus norvegicus; assay: Antiinflammatory activity in CD rat assessed as inhibition of LPS-stimulated TNFalpha production at 30 mg/kg, po administered 1 hr prior LPS challenge measured after 90 mins by ELISA; type: functional
Summary of the method: (§3)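 Acute PK-PD model in rats: compound given by oral gavage at 10 or 30 mg/kg, then lipopolysaccharide injected, and plasma TNF-alpha release measured.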

[9] = (§4) Oral bioavailability in dog at 10 mg/kg; type: ADME, organism-based, Canis lupus familiaris; settings: in vivo; summary of the method: as §1
[10] = Cmax in cynomolgus monkey at 10 mg/kg, po; type: ADME, organism-based, Macaca fascicularis; set-up: dose 10 mg/kg, route oral; settings: in vivo; summary of the method: as §1
[11] = Tmax in rat at 10 mg/kg, po; type: ADME, organism-based; set-up: dose 10 mg/kg, route oral; settings: in vivo; summary of the method: as §1
[12] = AUC in rat at 2 mg/kg, iv; type: ADME, organism-based; set-up: dose 2 mg/kg, route intravenous; settings: plasma; summary of the method: as §2
[13] = Volume of distribution at steady state in cynomolgus monkey at 1 mg/kg, iv; type: ADME, organism-based, Macaca fascicularis; set-up: dose 1 mg/kg, route intravenous; settings: in vivo, read-out: Vdss
Summary of the method: (§5)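 Intravenous dose of 1 mg/kg given to monkeys in a solution of 5% DMA and 95% isotonic citrate buffer (50 mM, pH 5.0).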

[14] = Mean residence time in cynomolgus monkey at 1 mg/kg, iv; type: ADME, organism-based, Macaca fascicularis; set-up: dose 1 mg/kg, route intravenous; settings: in vivo; summary of the method: as §5
[15] = Mean residence time in rat at 2 mg/kg, iv; type: ADME, organism-based; set-up: dose 2 mg/kg, route intravenous; settings: in vivo; summary of the method: as §2
[16] = Clearance in dog at 1 mg/kg, iv; type: ADME, organism-based, Canis lupus familiaris; set-up: dose 1 mg/kg, route intravenous; settings: in vivo
[17] = Volume of distribution at steady state in rat at 2 mg/kg, iv; type: ADME, organism-based; set-up: dose 2 mg/kg, route intravenous; settings: in vivo, read-out: Vdss; summary of the method: as §2
[18] = Clearance in cynomolgus monkey at 1 mg/kg, iv; type: ADME, organism-based, Macaca fascicularis; set-up: dose 1 mg/kg, route intravenous; settings: in vivo; summary of the method: as §5
[19] = test system: Salmonella typhimurium; assay: Mutagenic activity in Salmonella Typhimurium by Ames test; type: toxicity, organism-based; settings: salmonella enterica subsp. enterica serovar typhimurium
[20] = test system: Mus musculus; assay: Antifibrotic activity in bleomycin-induced C57B1/6 mouse model assessed as inhibition of monocytes in bronchoalveolar lavage at 25 to 150 mg/kg, po bid administered 2 hrs prior bleomycin induction for 13 days; type: functional, organism-based; settings: Lung
Summary of the method: (§6)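 Mice received oral doses prophylactically at 25, 50, 100 and 150 mg/kg before bleomycin instillation, then twice daily for 13 days. White blood cells, monocytes and lymphocytes were counted in bronchoalveolar lavage, and lung fibrosis was scored, each against a vehicle control.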

[21] = AUC in cynomolgus monkey at 10 mg/kg, po; type: ADME, organism-based, Macaca fascicularis; set-up: dose 10 mg/kg, route oral; settings: plasma; summary of the method: as §1
[22] = target: Mitogen-activated protein kinase 3 (Homo sapiens, UniProt P27361); assay: Inhibition of ERK1
Chain of Mitogen-activated protein kinase 3 (P27361 whole entry): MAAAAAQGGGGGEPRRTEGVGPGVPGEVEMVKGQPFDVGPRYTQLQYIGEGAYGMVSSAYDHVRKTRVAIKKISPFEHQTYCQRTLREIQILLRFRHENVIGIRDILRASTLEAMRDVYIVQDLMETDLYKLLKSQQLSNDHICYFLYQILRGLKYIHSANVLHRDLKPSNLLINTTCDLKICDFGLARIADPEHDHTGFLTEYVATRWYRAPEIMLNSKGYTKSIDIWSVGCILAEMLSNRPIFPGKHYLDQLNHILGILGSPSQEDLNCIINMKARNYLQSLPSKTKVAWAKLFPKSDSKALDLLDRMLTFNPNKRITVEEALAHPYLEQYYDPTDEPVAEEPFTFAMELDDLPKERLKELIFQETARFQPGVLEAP

[23] = Dissociation constant, pKa of the compound; type: physicochemical
[24] = Lipophilicity, log D of the compound; type: physicochemical; settings: octanol/water
[25] = test system: Canis familiaris; assay: AUC in dog at 10 mg/kg, po; type: ADME, organism-based, Canis lupus familiaris, Plasma; set-up: dose 10 mg/kg, route oral; settings: in vivo; summary of the method: as §1
[26] = Oral bioavailability in cynomolgus monkey at 10 mg/kg; type: ADME, organism-based, Macaca fascicularis; settings: in vivo; summary of the method: as §1
[27] = test system: Mus musculus; assay: Antifibrotic activity in bleomycin-induced C57B1/6 mouse model assessed as inhibition of lymphocytes in bronchoalveolar lavage at 25 to 150 mg/kg, po bid administered 2 hrs prior bleomycin induction for 13 days; type: functional, organism-based; settings: Lung; summary of the method: as §6
[28] = Solubility in simulated intestinal fluid; type: physicochemical
[29] = Cmax in dog at 10 mg/kg, po; type: ADME, organism-based, Canis lupus familiaris; set-up: dose 10 mg/kg, route oral; settings: in vivo; summary of the method: as §1
[30] = target: Cytochrome P450 3A4 (Homo sapiens, UniProt P08684); assay: Inhibition of CYP3A4; type: ADME
Chain of Cytochrome P450 3A4 (P08684 whole entry): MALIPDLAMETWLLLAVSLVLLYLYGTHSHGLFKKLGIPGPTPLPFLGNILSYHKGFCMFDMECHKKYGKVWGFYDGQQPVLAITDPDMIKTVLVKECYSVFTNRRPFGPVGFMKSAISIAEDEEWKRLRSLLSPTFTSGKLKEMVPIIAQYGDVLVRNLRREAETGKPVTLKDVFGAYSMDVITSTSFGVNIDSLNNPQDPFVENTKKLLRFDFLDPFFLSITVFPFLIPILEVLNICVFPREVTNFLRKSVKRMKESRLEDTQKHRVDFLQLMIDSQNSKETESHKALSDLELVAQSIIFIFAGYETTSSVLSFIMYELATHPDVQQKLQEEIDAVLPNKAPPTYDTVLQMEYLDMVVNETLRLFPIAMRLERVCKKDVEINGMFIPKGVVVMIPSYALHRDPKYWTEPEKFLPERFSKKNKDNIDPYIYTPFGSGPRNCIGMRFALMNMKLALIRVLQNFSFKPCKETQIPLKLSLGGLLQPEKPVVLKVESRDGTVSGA

[31] = test system: Mus musculus; assay: Antifibrotic activity in bleomycin-induced C57B1/6 mouse model assessed as inhibition of white blood cells in bronchoalveolar lavage at 25 to 150 mg/kg, po bid administered 2 hrs prior bleomycin induction for 13 days; type: functional, organism-based; settings: Lung; summary of the method: as §6
[32] = target: Cytochrome P450 2D6 (Homo sapiens, UniProt P10635); assay: Inhibition of CYP2D6; type: ADME
Chain of Cytochrome P450 2D6 (P10635 whole entry): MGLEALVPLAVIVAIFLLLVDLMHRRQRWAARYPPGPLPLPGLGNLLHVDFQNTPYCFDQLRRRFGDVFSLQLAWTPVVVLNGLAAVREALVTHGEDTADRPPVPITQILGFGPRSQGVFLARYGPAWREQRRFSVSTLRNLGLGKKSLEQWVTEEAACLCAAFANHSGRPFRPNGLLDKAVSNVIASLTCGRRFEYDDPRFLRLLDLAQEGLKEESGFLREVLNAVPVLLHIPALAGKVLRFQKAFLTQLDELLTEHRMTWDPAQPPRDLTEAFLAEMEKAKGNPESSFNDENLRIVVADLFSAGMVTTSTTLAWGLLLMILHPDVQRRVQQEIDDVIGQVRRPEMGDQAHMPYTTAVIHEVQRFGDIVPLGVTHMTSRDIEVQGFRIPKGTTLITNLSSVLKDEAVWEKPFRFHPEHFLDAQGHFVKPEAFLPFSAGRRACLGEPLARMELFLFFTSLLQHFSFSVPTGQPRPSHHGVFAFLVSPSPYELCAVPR

[33] = test system: Rattus norvegicus; assay: Antiinflammatory activity in CD rat assessed as inhibition of LPS-stimulated TNFalpha production at 10 mg/kg, po administered 1 hr prior LPS challenge measured after 90 mins by ELISA; type: functional; summary of the method: as §3
[34] = Tmax in cynomolgus monkey at 10 mg/kg, po; type: ADME, organism-based, Macaca fascicularis; set-up: dose 10 mg/kg, route oral; settings: in vivo; summary of the method: as §1
[35] = Cmax in rat at 10 mg/kg, po; type: ADME, organism-based; set-up: dose 10 mg/kg, route oral; settings: in vivo; summary of the method: as §1
[36] = test system: Rattus norvegicus; assay: Toxicity in rat assessed as adverse effects at 90 mg/kg, po qd for 4 days; type: organism-based; set-up: dose 90 mg/kg, route oral; settings: in vivo, 96 h
Summary of the method: (§7)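 Male rats dosed once daily for 4 days by oral gavage with suspensions in aqueous CMC at 30, 90 and 300 mg/kg. Adverse observations were recorded and histology examined.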

[37] = Mean residence time in dog at 1 mg/kg, iv; type: ADME, organism-based, Canis lupus familiaris; set-up: dose 1 mg/kg, route intravenous; settings: in vivo
[38] = Tmax in dog at 10 mg/kg, po; type: ADME, organism-based, Canis lupus familiaris; set-up: dose 10 mg/kg, route oral; settings: in vivo; summary of the method: as §1
[39] = test system: Mus musculus; assay: Antifibrotic activity in bleomycin-induced C57B1/6 mouse model assessed as reduction in lung fibrosis score at 25 to 150 mg/kg, po bid administered 2 hrs prior bleomycin induction for 13 days; type: functional; set-up: scale not given: the % may be the effect or the level left; settings: dose mg/kg 25-150; summary of the method: as §6
[40] = test system: Mus musculus; assay: Antifibrotic activity in bleomycin-induced C57B1/6 mouse model assessed as reduction in lung fibrosis score compound po bid administered 2 hrs prior bleomycin induction for 13 days; type: functional, organism-based; summary of the method: as §6
[41] = AUC in cynomolgus monkey at 1 mg/kg, iv; type: ADME, organism-based, Macaca fascicularis; set-up: dose 1 mg/kg, route intravenous; settings: plasma; summary of the method: as §5
[42] = test system: Canis familiaris; assay: as §4; type: ADME, organism-based, Canis lupus familiaris; settings: in vivo; summary of the method: as §1
[43] = test system: Rattus norvegicus; assay: Toxicity in rat assessed as histological changes at 90 mg/kg, po qd for 4 days; type: organism-based; set-up: dose 90 mg/kg, route oral; settings: in vivo, 96 h; summary of the method: as §7
[44] = Volume of distribution at steady state in dog at 1 mg/kg, iv; type: ADME, organism-based, Canis lupus familiaris; set-up: dose 1 mg/kg, route intravenous; settings: in vivo, read-out: Vdss
[45] = Oral bioavailability in rat at 10 mg/kg; type: ADME, organism-based; settings: in vivo; summary of the method: as §1
[46] = test system: Canis familiaris; assay: AUC in dog at 1 mg/kg, iv; type: ADME, organism-based, Canis lupus familiaris, Plasma; set-up: dose 1 mg/kg, route intravenous; settings: in vivo

SMILES: CC(C)(O)[C@H]1CC[C@H](Nc2ncc3nc(Nc4ccc(F)cc4F)n(C4CCOCC4)c3n2)CC1
IC50 [1]: 320 nM | IC50 [2]: 1700 nM | IC50 [3]: 980 nM

SMILES: CC(C)Nc1ncc2nc(Nc3c(F)cc(F)cc3F)n([C@H]3CC[C@@H](C(=O)NC4CC4)CC3)c2n1
AUC [7]: 4.7 µM·h | bioavailability [5]: 42% | IC50 [1]: 79 nM | IC50 [2]: 200 nM | inhibition in vivo at 30 mg/kg [8]: 92% | IC50 [3]: 6200 nM | bioavailability [9]: 20% | clearance [6]: 31 mL/min/kg

SMILES: CC(C)Nc1ncc2nc(Nc3c(F)cc(F)cc3F)n([C@H]3CC[C@@H](C(=O)N4CCOCC4)CC3)c2n1
AUC [7]: 2.4 µM·h | bioavailability [5]: 20% | IC50 [1]: 63 nM | IC50 [2]: 230 nM | inhibition in vivo at 30 mg/kg [8]: 58% | IC50 [3]: 6400 nM | clearance [6]: 26 mL/min/kg

SMILES: N[C@H]1CC[C@H](Nc2ncc3nc(Nc4ccc(F)cc4F)n(C4CCCC4)c3n2)CC1
AUC [4]: 0.36 µM·h | bioavailability [5]: 8% | clearance [6]: 66 mL/min/kg

SMILES: O[C@H]1CC[C@H](Nc2ncc3nc(Nc4c(F)cc(F)cc4F)n([C@H]4CCOC4)c3n2)CC1 [TANZISERTIB]
Cmax [10]: 11 µM | Tmax [11]: 1.5 h | AUC [4]: 3.1 µM·h | AUC [12]: 1.9 µM·h | Vd [13]: 1.6 L/kg | MRT [14]: 10 h | MRT [15]: 0.7 h | clearance [16]: 3.4 mL/min/kg | Vd [17]: 1.7 L/kg | clearance [18]: 2.9 mL/min/kg | Activity [19]: Non-toxic | inhibition [20]: Active | bioavailability [5]: 30% | AUC [21]: 100 µM·h | IC50 [22]: 480 nM | pKa [23]: 5.47 | logD [24]: 1.93 | AUC [25]: 86 µM·h | bioavailability [26]: 77% | inhibition [27]: Active | solubility [28]: 780 µg/mL (≈ 1740 µM) | Cmax [29]: 7.2 µM | inhibition (INH) [30]: Not Active | inhibition [31]: Active | inhibition in vivo at 30 mg/kg [8]: 77% | inhibition (INH) [32]: Not Active | inhibition in vivo at 10 mg/kg [33]: 23% | Tmax [34]: 1.3 h | Cmax [35]: 0.7 µM | Activity [36]: Non-toxic | IC50 [3]: 3400 nM | MRT [37]: 7.3 h | Tmax [38]: 2.5 h | Activity [39]: 18% | Activity [40]: Dose-dependent effect | AUC [41]: 13 µM·h | F [42]: 27% | Activity [43]: Non-toxic | Vd [44]: 1.5 L/kg | bioavailability [45]: 30% | clearance [6]: 39 mL/min/kg | AUC [46]: 11 µM·h

Further molecules by falling IC50 [3], results first:

AUC [4]: 2.7 µM·h | bioavailability [5]: 68% | IC50 [1]: 120 nM | IC50 [2]: 440 nM | IC50 [3]: 560 nM | clearance [6]: 59 mL/min/kg
SMILES: O[C@H]1CC[C@H](Nc2ncc3nc(Nc4ccc(F)cc4F)n(C4CCCC4)c3n2)CC1

IC50 [1]: 900 nM | IC50 [3]: 230 nM
SMILES: Fc1ccc(Nc2nc3cnc(C4CCOCC4)nc3n2C2CCCC2)c(F)c1

AUC [7]: 5 µM·h | bioavailability [5]: 32% | IC50 [1]: 120 nM | IC50 [2]: 200 nM | IC50 [3]: 160 nM | clearance [6]: 25 mL/min/kg
SMILES: CC(C)Nc1ncc2nc(Nc3c(F)cc(F)cc3F)n([C@H]3CC[C@@H](C(N)=O)CC3)c2n1
inhibition in vivo at 30 mg/kg [8]: 96%
